From ChEMBL document CHEMBL4706684, “Discovering High Potent Hsp90 Inhibitors as Antinasopharyngeal Carcinoma Agents through Fragment Assembling Approach” (J Med Chem, 2021)
Active and inactive are the calls of the source. The calls are words filed in the database; no cut-off is given here.

Assays:
[1] = system: CNE-2; assay: Induction of apoptosis in human CNE-2 cells assessed as late apoptosis cells level at 500 nM incubated for 12 hrs by Annexin-V/FITC staining based FACS analysis (reference value: 1.45%); format: cell-based; settings: cne-2, 12 h, 0.5 µM
[2] = system: CNE-2; assay: Induction of apoptosis in human CNE-2 cells overexpressing HSP90 assessed as early apoptosis cells level at 70 nM incubated for 12 hrs by Annexin-V/FITC staining based FACS analysis (reference value: 3.1%); format: cell-based; settings: cne-2, 12 h, 0.07 µM
[3] = system: CNE-2; assay: Induction of apoptosis in human CNE-2 cells assessed as necrosis cells level at 70 nM incubated for 12 hrs by Annexin-V/FITC staining based FACS analysis (reference value: 1.49%); format: cell-based; settings: cne-2, 12 h, 0.07 µM
[4] = system: CNE-2; assay: Antitumor activity against human CNE-2 cells xenografted in nu/nu mouse assessed as inhibition of tumor growth at 1 mg/kg, po for 32 days; format: functional, organism-based; settings: time 32.0 day
[5] = system: CNE-2; assay: Induction of apoptosis in human CNE-2 cells assessed as necrosis cells level at 100 nM incubated for 12 hrs by Annexin-V/FITC staining based FACS analysis (reference value: 1.45%); format: cell-based; settings: cne-2, 12 h, 0.1 µM
[6] = system: CNE-2; assay: Induction of apoptosis in human CNE-2 cells assessed as necrosis cells level at 20 nM incubated for 12 hrs by Annexin-V/FITC staining based FACS analysis (reference value: 1.45%); format: cell-based; settings: cne-2, 12 h, 0.02 µM
[7] = system: CNE-2; assay: Induction of apoptosis in human CNE-2 cells assessed as late apoptosis cells level at 200 nM incubated for 12 hrs by Annexin-V/FITC staining based FACS analysis (reference value: 1.45%); format: cell-based; settings: cne-2, 12 h, 0.2 µM
[8] = target: T1, Heat shock protein HSP 90-alpha (Homo sapiens, UniProt P07900); assay: Inhibition of HSP90-alpha in human CNE-2 cells assessed as reduction in PKB protein levels at 20 to 500 nM incubated for 24 hrs by immunoblot analysis; format: cell-based; settings: dose 20-500 nM
Summary of the method: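 CNE2 cells (RPMI 1640, 10% FBS, 37 °C, 5% CO₂) were incubated with inhibitor for 24 h, then lysed in RIPA buffer on ice for 30 min. Lysates were run on 8–12% SDS-PAGE and transferred to PVDF. Membranes were blocked with 5% milk and probed with primary antibodies overnight, then HRP secondaries. Detection was by chemiluminescence with actin as loading control.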

[9] = system: CNE-2; assay: Cytotoxicity in human CNE-2 cells assessed as reduction in cell viability incubated for 48 hrs by MTT assay; format: cell-based; settings: CNE-2, 48 h
Summary of the method: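 Cells were seeded at 3 × 10³ cells per well and grown for 24 h at 37 °C in 5% CO₂. CNE2 was grown in RPMI 1640 and HeLa and HepG2 in DMEM, each with 10% FBS and 1% penicillin/streptomycin. Cells were exposed to 0−20 μM inhibitor for 48 h, with a DMSO solvent control. MTT (0.5 mg/mL) was then added for 3 h.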

[10] = system: HEK-293T; assay: Cytotoxicity in HEK293T cells assessed as reduction in cell viability up to 20 uM incubated for 48 hrs by MTT assay; format: cell-based; settings: human
[11] = system: CNE-2; assay: Induction of apoptosis in human CNE-2 cells assessed as Bcl-XL degradation at 70 nM incubated for 24 hrs in presence of HSP90-alpha siRNA by immunoblot analysis; format: functional, cell-based
Summary of the method: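 CNE2 cells were transiently transfected with Hsp90 siRNA (siHsp90-1 or siHsp90-2) at 150 nM final using Lipofectamine 2000. They were then incubated with inhibitor for 24 h and immunoblotted: RIPA lysis, 8–12% SDS-PAGE, PVDF, overnight primary antibodies, HRP secondaries, chemiluminescence, actin as loading control.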

[12] = system: CNE-2; assay: Induction of apoptosis in human CNE-2 cells assessed as late apoptosis cells level at 70 nM incubated for 12 hrs by Annexin-V/FITC staining based FACS analysis (reference value: 2.18%); format: cell-based; settings: cne-2, 12 h, 0.07 µM
[13] = Binding affinity to HSP90-alpha L107G mutant (unknown origin) expressed in Escherichia coli BL21 by SPR assay; design: species or system Homo sapiens
Summary of the method: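 SPR on a Biacore T200 at 25 °C with running buffer PBST (PBS pH 7.4, 0.005% Tween-20). Protein at 20 μg/mL in 10 mM sodium acetate pH 5.0 was immobilized on a CM5 chip, which was equilibrated overnight in PBST. Inhibitor serially diluted from 10 μM was injected at 30 μL/min with 120 s contact and 120 s dissociation.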

[14] = system: CNE2 (Homo sapiens); assay: Induction of apoptosis in human CNE2 cells at 70 nM incubated for 12 hrs in presence of HSP90-beta siRNA by Annexin-V/FITC staining based FACS analysis; settings: cne2, 12 h, 0.07 µM
[15] = system: CNE-2; assay: Induction of apoptosis in human CNE-2 cells overexpressing HSP90 assessed as necrosis cells level at 70 nM incubated for 12 hrs by Annexin-V/FITC staining based FACS analysis (reference value: 1.49%); format: cell-based; settings: cne-2, 12 h, 0.07 µM
[16] = target: T1, Heat shock protein HSP 90-alpha; assay: Binding affinity to HSP90-alpha (unknown origin) expressed in Escherichia coli BL21 by SPR assay
[17] = system: CNE-2; assay: Induction of apoptosis in human CNE-2 cells assessed as early apoptosis cells level at 200 nM incubated for 12 hrs by Annexin-V/FITC staining based FACS analysis (reference value: 1.45%); format: cell-based; settings: cne-2, 12 h, 0.2 µM
[18] = system: CNE-2; assay: Induction of apoptosis in human CNE-2 cells assessed as viable cells level at 70 nM incubated for 12 hrs by Annexin-V/FITC staining based FACS analysis (reference value: 93.2%); format: cell-based; settings: read-out: Activity
Summary of the method: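 CNE2 cells (RPMI 1640 with 10% FBS) were seeded at 5 × 10⁴ cells per well. After 24 h they were treated with compound in 0.05% DMSO for 12 h. Cells were then washed twice with PBS, pelleted, and stained in binding buffer with Annexin V-FITC and PI for flow cytometry.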

[19] = Oral bioavailability in Kunming mouse at 2 mg/kg measured up to 6 hrs by HPLC analysis; format: ADME, organism-based; settings: in vivo
Summary of the method: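 Male Kunming mice, 9–11 weeks old, about 23 g, four per group, were given a single 2 mg/kg dose intravenously or orally. Blood was sampled at 0, 10, 15, 30 min and 1, 2, 4, 6 h. For each sample, 40 μL plasma was deproteinized with 200 μL acetonitrile and centrifuged 10 min at 12 000 rpm before analysis.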

[20] = system: CNE-2; assay: Induction of apoptosis in human CNE-2 cells assessed as early apoptosis cells level at 50 nM incubated for 12 hrs by Annexin-V/FITC staining based FACS analysis (reference value: 1.45%); format: cell-based; settings: cne-2, 12 h, 0.05 µM
[21] = system: CNE-2; assay: Induction of apoptosis in human CNE-2 cells assessed as late apoptosis cells level at 20 nM incubated for 12 hrs by Annexin-V/FITC staining based FACS analysis (reference value: 1.45%); format: cell-based; settings: cne-2, 12 h, 0.02 µM
[22] = system: CNE-2; assay: Induction of apoptosis in human CNE-2 cells overexpressing HSP90 assessed as late apoptosis cells level at 70 nM incubated for 12 hrs by Annexin-V/FITC staining based FACS analysis (reference value: 2.18%); format: cell-based; settings: cne-2, 12 h, 0.07 µM

CC(C)(C)c1ccc(Cn2cc(-c3cc(O)c(O)c(O)c3)nn2)cc1
Activity [1]: 33.4%
Activity [2]: 3.96%
Activity [3]: 1.2%
TGI [4]: Active
Activity [5]: 0.57%
Activity [6]: 0.17%
Activity [7]: 11.6%
inhibition [8]: Active
IC50 [9]: 40 nM
Activity [10]: Non-Toxic
Activity [11]: inactive
Activity [12]: 9.56%
Kd [13]: 29100 nM
Activity [14]: Non-Toxic
Activity [15]: 0.64%
Kd [16]: 63 nM
Activity [17]: 13%
viability at 0.07 µM [18]: 75%
bioavailability [19]: 12%
Activity [20]: 7.17%
Activity [21]: 2.19%
Activity [22]: 1.28%
